# Laboratory results as given in ChEMBL document CHEMBL2417510, “Stereoselective pharmacodynamic and pharmacokinetic analysis of sec-Butylpropylacetamide (SPD), a new CNS-active derivative of valproic acid with unique activity against status epilepticus” (J Med Chem, 2013).
# Experiments:
# Mus musculus [1] = test: Teratogenicity in SWV/Fnn mouse assessed as resorption at 301 mg/kg, ip on day 8.5 of gestation (reference value: 6.3 %); format: toxicity, organism-based; design: dose 301 mg/kg, route intraperitoneal; settings: in vivo
# Mus musculus [2] = test: Teratogenicity in SWV/Fnn mouse assessed as normal fetuses at 181 mg/kg, ip on day 8.5 of gestation (reference value: 100 %); format: toxicity, organism-based; design: dose 181 mg/kg, route intraperitoneal; settings: in vivo
# Mus musculus [3] = test: Teratogenicity in SWV/Fnn mouse assessed as resorption at 181 mg/kg, ip on day 8.5 of gestation (reference value: 6.3 %); format: toxicity, organism-based; design: dose 181 mg/kg, route intraperitoneal; settings: in vivo
# Mus musculus [4] = test: Teratogenicity in SWV/Fnn mouse assessed as live fetuses at 181 mg/kg, ip on day 8.5 of gestation (reference value: 93.7 %); format: toxicity, organism-based; design: dose 181 mg/kg, route intraperitoneal; settings: in vivo
# Mus musculus [5] = test: Teratogenicity in SWV/Fnn mouse assessed as fetuses with neural tube defects at 181 mg/kg, ip on day 8.5 of gestation relative to vehicle-treated control; format: toxicity, organism-based; design: dose 181 mg/kg, route intraperitoneal; settings: in vivo
# Mus musculus [6] = test: Teratogenicity in SWV/Fnn mouse assessed as normal fetuses at 301 mg/kg, ip on day 8.5 of gestation (reference value: 100 %); format: toxicity, organism-based; design: dose 301 mg/kg, route intraperitoneal; settings: in vivo
# Mus musculus [7] = test: Teratogenicity in SWV/Fnn mouse assessed as normal fetuses at 283 mg/kg, ip on day 8.5 of gestation (reference value: 100 %); format: toxicity, organism-based; design: dose 283 mg/kg, route intraperitoneal; settings: in vivo
# [8] = Tmax in rat at 60 mg/kg, ip; format: ADME, organism-based; design: dose 60 mg/kg, route intraperitoneal; settings: in vivo
# How it was run: (§1)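 Naive rats got a single ip dose of 60 mg/kg, formulated in multisol (propylene glycol:alcohol:water for injection, 5:1:4). Plasma concentration–time profiles were followed, and PK parameters (t1/2, CL/F, Vz/F, AUC, Cmax, tmax, MRT) were derived from them.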
# Mus musculus [9] = test: Teratogenicity in SWV/Fnn mouse assessed as live fetuses at 283 mg/kg, ip on day 8.5 of gestation (reference value: 93.7 %); format: toxicity, organism-based; design: dose 283 mg/kg, route intraperitoneal; settings: in vivo
# Mus musculus [10] = test: Teratogenicity in SWV/Fnn mouse assessed as fetuses with neural tube defects at 283 mg/kg, ip on day 8.5 of gestation relative to vehicle-treated control; format: toxicity, organism-based; design: dose 283 mg/kg, route intraperitoneal; settings: in vivo
# Rattus norvegicus [11] = test: Anticonvulsant activity in ip dosed albino Sprague-Dawley rat assessed as protection against pilocarpine-induced behavioral seizures administered 30 mins post seizure measured after 0.25 to 0.5 hrs; format: functional
# How it was run: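 Status epilepticus was induced in rats with lithium–pilocarpine. Compound was given ip 30 min after the first observed stage 3 or greater motor seizure. The read-out was prevention of further convulsive seizures across various doses in groups of 4–8 rats.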
# [12] = Neurotoxicity in ip dosed albino CF1 mouse assessed as minimal motor impairment after 0.25 to 0.5 hrs; format: toxicity, organism-based; settings: in vivo
# How it was run: (§2)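 Each test was run at the previously determined time to peak effect: 0.25–0.5 h after ip dosing, or 0.5–1 h after oral dosing. Groups of 4–8 animals received various doses until at least two points fell between 0% and 100% protection or minimal toxicity.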
# [13] = Terminal half life in rat at 60 mg/kg, ip; format: ADME, organism-based; design: dose 60 mg/kg, route intraperitoneal; settings: in vivo, read-out: beta t1/2 (converted); how it was run: as §1
# Hippocampus [14] = test: Protection against kainic acid-induced spontaneous electrographic seizures in combined medial entorhinal cortex hippocampal brain slices of albino Sprague-Dawley rat assessed as burst duration at 100 uM after 1 week relative to control; format: functional
# How it was run: (§3)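 Rat brain slices showing spontaneous bursting were exposed to 100 μM compound. Burst rate and burst duration were expressed as % of control ± SEM.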
# [15] = Cmax in rat at 60 mg/kg, ip; format: ADME, organism-based; design: dose 60 mg/kg, route intraperitoneal; settings: in vivo; how it was run: as §1
# Mus musculus [16] = test: Teratogenicity in SWV/Fnn mouse assessed as fetuses with neural tube defects at 141 mg/kg, ip on day 8.5 of gestation relative to vehicle-treated control; format: toxicity, organism-based; design: dose 141 mg/kg, route intraperitoneal; settings: in vivo
# Mus musculus [17] = test: Teratogenicity in SWV/Fnn mouse assessed as resorption at 283 mg/kg, ip on day 8.5 of gestation (reference value: 6.3 %); format: toxicity, organism-based; design: dose 283 mg/kg, route intraperitoneal; settings: in vivo
# [18] = Neurotoxicity in po dosed albino Sprague-Dawley rat assessed as minimal motor impairment after 0.5 to 1 hr; format: toxicity, organism-based; settings: in vivo; how it was run: as §2
# Mus musculus [19] = test: Anticonvulsant activity in ip dosed albino CF1 mouse assessed as protection against 32 mA-current- for 3 secs induced seizures after 0.25 to 0.5 hrs by 6Hz psychomotor seizure test; format: functional; how it was run: as §2
# Mus musculus [20] = test: Teratogenicity in SWV/Fnn mouse assessed as normal fetuses at 141 mg/kg, ip on day 8.5 of gestation (reference value: 100 %); format: toxicity, organism-based; design: dose 141 mg/kg, route intraperitoneal; settings: in vivo
# [21] = Mean residence time in rat at 60 mg/kg, ip; format: ADME, organism-based; design: dose 60 mg/kg, route intraperitoneal; settings: in vivo; how it was run: as §1
# Mus musculus [22] = test: Teratogenicity in SWV/Fnn mouse assessed as resorption at 141 mg/kg, ip on day 8.5 of gestation (reference value: 6.3 %); format: toxicity, organism-based; design: dose 141 mg/kg, route intraperitoneal; settings: in vivo
# Hippocampus [23] = test: Protection against kainic acid-induced spontaneous electrographic seizures in combined medial entorhinal cortex hippocampal brain slices of albino Sprague-Dawley rat assessed as burst rate at 100 uM after 1 week relative to control; format: functional; how it was run: as §3
# [24] = Apparent volume of distribution […] in rat at 60 mg/kg, ip; format: ADME, organism-based; design: dose 60 mg/kg, route intraperitoneal; settings: in vivo, read-out: Vz/F; how it was run: as §1
# Mus musculus [25] = test: Anticonvulsant activity in ip dosed albino CF1 mouse assessed as protection against 44 mA-current- for 3 secs induced seizures after 0.25 to 0.5 hrs by 6Hz psychomotor seizure test; format: functional; how it was run: as §2
# [26] = Apparent clearance in rat at 60 mg/kg, ip; format: ADME, organism-based; design: dose 60 mg/kg, route intraperitoneal; settings: in vivo; how it was run: as §1
# Rattus norvegicus [27] = test: Anticonvulsant activity in po dosed albino Sprague-Dawley rat assessed as protection against maximal electroshock-induced seizures after 0.5 to 1 hr; format: functional; how it was run: as §2
# Mus musculus [28] = test: Teratogenicity in SWV/Fnn mouse assessed as live fetuses at 141 mg/kg, ip on day 8.5 of gestation (reference value: 93.7 %); format: toxicity, organism-based; design: dose 141 mg/kg, route intraperitoneal; settings: in vivo
# [29] = AUC in rat at 60 mg/kg, ip; format: ADME, organism-based; design: dose 60 mg/kg, route intraperitoneal; settings: plasma; how it was run: as §1
# Mus musculus [30] = test: Anticonvulsant activity in ip dosed albino CF1 mouse assessed as protection against maximal electroshock-induced seizures after 0.25 to 0.5 hrs; format: functional; how it was run: as §2
# Mus musculus [31] = test: Anticonvulsant activity in ip dosed albino CF1 mouse assessed as protection against subcutaneous metrazol-induced seizures after 0.25 to 0.5 hrs; format: functional; settings: albino CF1, 0.5 h; how it was run: as §2
# Rattus norvegicus [32] = test: Anticonvulsant activity in ip dosed albino Sprague-Dawley rat assessed as protection against subcutaneous metrazol-induced seizures after 0.25 to 0.5 hrs; format: functional; how it was run: as §2
# [33] = Neurotoxicity in ip dosed albino Sprague-Dawley rat assessed as minimal motor impairment after 0.25 to 0.5 hrs; format: toxicity, organism-based; settings: in vivo; how it was run: as §2
# [34] = Solubility of the compound in 5:1:4 solution of propylene glycol, alcohol and water; format: physicochemical
# [35] = Solubility of the compound in water; format: physicochemical
SMILES,Activity (Mus musculus [7]),Tmax [8],Activity (Mus musculus [9]),Activity (Mus musculus [10]),ED50 (Rattus norvegicus [11]),TD50 [12],half-life [13],Activity (Hippocampus [14]),Cmax [15],Activity (Mus musculus [16]),Activity (Mus musculus [17]),TD50 [18],ED50 (Mus musculus [19]),Activity (Mus musculus [20]),MRT [21],Activity (Mus musculus [22]),Activity (Hippocampus [23]),Vd/F [24],ED50 (Mus musculus [25]),CL/F [26],further results
CCCC(CCC)C(=O)[O-].[Na+] [VALPROATE SODIUM],,,,,,,,,,,,,,,,,,,,,Activity (Mus musculus [1]): 13.6%; Activity (Mus musculus [2]): 100%; Activity (Mus musculus [3]): 7.7%; Activity (Mus musculus [4]): 92.3%; Activity (Mus musculus [5]): 0%; Activity (Mus musculus [6]): 99%
"CCC[C@H](C(N)=O)[C@H](C)CC [(2S,3R)-SEC-BUTYLPROPYLACETAMIDE]",100%,0.5 h,90.6%,0%,> 130 mg/kg,> 75 mg/kg,0.95 h,90%,8000 ng/mL,0%,9.4%,105 mg/kg,27 mg/kg,100%,1.5 h,7.4%,91%,6.3 L/kg,< 100 mg/kg,76.7 mL/min/kg,ED50 (Rattus norvegicus [27]): 106 mg/kg; Activity (Mus musculus [28]): 92.6%; AUC [29]: 12600 ng·h/mL
"CCC[C@@H](C(N)=O)[C@H](C)CC [(2R,3R)-SEC-BUTYLPROPYLACETAMIDE]",94.6%,0.5 h,77.1%,5.4%,98 mg/kg,94 mg/kg,1.1 h,94%,18000 ng/mL,0%,22.9%,102 mg/kg,38 mg/kg,100%,1.5 h,7.5%,77%,3.6 L/kg,52 mg/kg,36.7 mL/min/kg,ED50 (Mus musculus [30]): 70 mg/kg; ED50 (Mus musculus [31]): 53 mg/kg; ED50 (Rattus norvegicus [32]): 15 mg/kg; TD50 [33]: 34 mg/kg; ED50 (Rattus norvegicus [27]): 79 mg/kg; Activity (Mus musculus [28]): 92.5%; AUC [29]: 26400 ng·h/mL
CCCC(C(N)=O)C(C)CC (racemic),87%,0.75 h,86.6%,0%,84 mg/kg,88 mg/kg,1.1 h,145%,14100 ng/mL,0%,13.4%,131 mg/kg,27 mg/kg,93%,1.8 h,7.5%,76%,3 L/kg,45 mg/kg,30 mL/min/kg,ED50 (Mus musculus [30]): 71 mg/kg; ED50 (Mus musculus [31]): 62 mg/kg; solubility [34]: 27 mg/mL; ED50 (Rattus norvegicus [32]): 21 mg/kg; solubility [35]: 1.5 mg/mL; TD50 [33]: 49 mg/kg; ED50 (Rattus norvegicus [27]): 29 mg/kg; Activity (Mus musculus [28]): 92.5%; AUC [29]: 31300 ng·h/mL
"CCC[C@@H](C(N)=O)[C@@H](C)CC [(2R,3S)-SEC-BUTYLPROPYLACETAMIDE]",100%,1 h,93.5%,0%,135 mg/kg,67 mg/kg,1.3 h,78%,5300 ng/mL,0%,6.5%,79 mg/kg,29 mg/kg,100%,2.2 h,8.4%,97%,7.2 L/kg,51 mg/kg,65 mL/min/kg,ED50 (Mus musculus [30]): 95 mg/kg; ED50 (Mus musculus [31]): 93 mg/kg; ED50 (Rattus norvegicus [32]): 15 mg/kg; TD50 [33]: 41 mg/kg; ED50 (Rattus norvegicus [27]): 72 mg/kg; Activity (Mus musculus [28]): 91.6%; AUC [29]: 15200 ng·h/mL
CCC[C@H](C(N)=O)[C@@H](C)CC,100%,0.5 h,92.5%,0%,94 mg/kg,126 mg/kg,1.5 h,45%,21700 ng/mL,0%,7.5%,124 mg/kg,27 mg/kg,100%,1.8 h,5.8%,109%,3.9 L/kg,59 mg/kg,30 mL/min/kg,ED50 (Mus musculus [30]): 75 mg/kg; ED50 (Mus musculus [31]): 69 mg/kg; ED50 (Rattus norvegicus [32]): 14 mg/kg; TD50 [33]: 34 mg/kg; ED50 (Rattus norvegicus [27]): 48 mg/kg; Activity (Mus musculus [28]): 94.2%; AUC [29]: 32900 ng·h/mL
